SMARCA2 act = SMARCA2 (BRM) function activators, primary screen, cell-based, luminescence, high throughput | MG213 cells, MMTV-luciferase reporter, dexamethasone, overnight | 370,000 compounds, 1% hits | AID 652017, 2013 | activation, % at 9.1 µM; in the data active = activation above about 7.8%;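 also: 0% = vehicle wells and 100% = reference activator wells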
MC4R ag barr = MC4R agonists recruiting beta-arrestin, primary screen, cell-based, luminescence, agonist arm of biased-ligand search | U2OS MC4R beta-arrestin complementation; percent of melanotan II response, DMSO zero | 360,000 compounds, 0.98% hits | Melanocortin receptor 4 (Homo sapiens), P32245 | AID 540308, 2011 | activation, % at 8.9 µM;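 active = activation above a per-plate cutoff, the mean activation of sample wells on that plate plus 3 SD, cut at about 8% in these data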
ATG4B inh = ATG4B protease inhibitors, primary screen, biochemical, fluorescence, uHTS; 340,000 compounds, 0.51% hits; inhibition, % at 8.33 µM; Cysteine protease ATG4B (Homo sapiens), Q9Y4P1; ATG4B cleavage of LC3-PLA2, NBD-HPC fluorescence, 1 h; in the data active = inhibition above about 40%
Target sequence (Q9Y4P1 whole entry, looked up): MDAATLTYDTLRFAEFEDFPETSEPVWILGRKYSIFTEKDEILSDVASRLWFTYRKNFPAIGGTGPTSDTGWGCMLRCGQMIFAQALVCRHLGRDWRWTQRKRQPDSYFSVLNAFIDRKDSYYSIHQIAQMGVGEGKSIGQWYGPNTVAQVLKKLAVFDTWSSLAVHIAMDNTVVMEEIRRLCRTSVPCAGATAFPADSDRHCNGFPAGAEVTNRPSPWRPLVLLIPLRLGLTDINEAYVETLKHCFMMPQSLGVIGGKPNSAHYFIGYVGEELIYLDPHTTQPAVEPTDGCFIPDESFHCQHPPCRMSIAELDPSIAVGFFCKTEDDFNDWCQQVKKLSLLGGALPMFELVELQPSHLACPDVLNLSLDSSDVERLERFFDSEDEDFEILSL
MPTP inh = mitochondrial permeability transition pore inhibitors, primary screen, biochemical, isolated mouse mitochondria, absorbance; Ca2+ swelling absorbance, 30 min; inhibition, % at 10 µM; 360,000 compounds, 1.4% hits;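 active = inhibition of 50% or more, scaled per plate between neutral and stimulator controls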;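 also: 0% = DMSO wells given calcium and 100% = 1 mM EGTA wells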
MC4R antag cAMP = MC4R antagonists of cAMP signaling, primary screen, cell-based, TR-FRET, antagonist arm of biased-ligand search | inhibition, % at 6.5 µM | AID 540295, 2011 | MC4R-expressing cells, MTII-stimulated cAMP, LANCE TR-FRET | 360,000 compounds, 0.48% hits | Melanocortin receptor 4 (Homo sapiens), P32245;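 active = inhibition above its plate's cutoff, the mean of tested wells on that plate plus 3 SD, cut at about 29% in these data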;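 also: 0% = Melanotan II alone and 100% = Melanotan II plus saturating MCL0020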
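System: U2OS cells stably expressing human melanocortin 4 receptor (MC4R). Reagent: Melanotan II challenge after compound preincubation. Doses: 6.5 µM. Times: 30-min compound, 1-h challenge, 1-h detection, room temperature. Measured by: TR-FRET with Eu-cAMP and labeled anti-cAMP, 671 nm. Replicates: singlicate.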
MPTP counter = fluorescence retest of MPTP screen hits in isolated mitochondria, single concentration. shares compounds with MPTP inh. membrane potential, Rhodamine 123 fluorescence. inhibition, % at 10 µM. 5,000 compounds, 78% hits; in the data active = inhibition above about 22%;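 also: 0% = DMSO vehicle and 100% = positive control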
MPTP abs DR = mitochondrial permeability transition pore inhibitors, dose response, biochemical, absorbance, uHTS hits; shares compounds with MPTP inh; isolated mitochondria swelling; IC50, µM; 780 compounds, 58% hits; in the data active = IC50 below about 20 µM
MPTP cs DR = fluorescent counter-screen in isolated mitochondria, dose response, counter-screen for MPTP inhibitor project, biochemical, fluorescence, uHTS hits; AID 651564, 2012; 780 compounds, 49% hits; shares compounds with MPTP inh; isolated mitochondria counterscreen, fluorescence read-out; IC50, µM; in the data active = IC50 below about 80 µM
* = called active by the depositor; i = inactive; . = not tested or not shown. Rows were chosen to be rich in hits. Some 4.1% of all compounds tested hit in one or more screens of this group.

SMILES	SMARCA2 act	MC4R ag barr	ATG4B inh	MPTP inh	MC4R antag cAMP	MPTP counter	others
Cc1ccc(N=Nc2ccc(O)c3ncccc23)cc1C	7	-4	-1	4	15	.
O=C(/C=C/c1cccc([N+](=O)[O-])c1)NCCSCc1ccc(Cl)cc1	0	-1	23	51*	0	64*
Cc1c(NC(=O)Nc2ccc(Cl)c(Cl)c2)c(=O)n(-c2ccccc2)n1C	-3	3	-4	90*	14	90*
CC(C)(C)C(=O)NC(=S)NNC(=O)c1sc2ccccc2c1Cl	.	-9	-20	61*	-5	21*
COC(=O)[C@]12C=CCN1[C@@H](c1ccc(OC)c(OC)c1)c1c(c3ccccc3n1S(=O)(=O)c1ccc(C)cc1)C2	-3	.	.	.	.	.
COC(=O)c1c(NC(=O)/C=C/c2ccco2)sc2c1CCC2	-3	0	18	0	2	.
N=c1oc2cc(O)ccc2cc1C(=O)Nc1ccc(Br)cc1	2	-1	-9	61*	22	78*
Cc1ccc2nc(-c3ccc(NS(=O)(=O)c4ccc(F)c(F)c4)cc3)sc2c1	4	1	8	60*	5	71*
COC(=O)c1cc2c(c3c4ccccc4n(S(=O)(=O)c4ccc(OC)cc4)c13)C(=O)N(Cc1ccco1)C2	1	.	.	.	.	.
Cc1ccc2c(c1)c(N=NC(N)=S)c(O)n2Cc1ccccc1	-1	8	-7	1	-27	.
Cc1ccc(C(=O)N(CC(=O)Nc2ccc(Cl)c(Cl)c2)Cc2ccco2)cc1	-3	1	13	53*	2	71*
CC1(C)CC(=O)N(CC(=O)N2CCN(c3cccc(Cl)c3Cl)CC2)c2ccccc2S1(=O)=O	-5	.	.	.	.	.
O=C(Nc1cc(S(=O)(=O)Nc2ccccc2Cl)ccc1O)c1sc2cc(Cl)ccc2c1Cl	-1	-1	-8	94*	12	3
O=C(N/N=C/c1cccc(Cl)c1Cl)Nc1ccccc1	0	0	-11	-2	1	.
O=S(=O)(c1ccc(NC(=S)NC23CC4CC(CC(C4)C2)C3)cc1)N1CCCCC1	-2	3	.	90*	14	61*
COc1ccc2c(c(-c3ccccc3)cn2C)c1-c1ccccc1	-3	.	.	.	.	.
Cc1cc(Br)ccc1NC(=O)C(C)c1ccc([N+](=O)[O-])cc1 (stereo unspecified)	-2	-2	-4	54*	1	69*
Cc1cc(C(=O)CSc2nc3ccc(Cl)cc3[nH]2)c(C)n1Cc1ccco1	-5	0	-3	51*	4	53*
Cc1nc2ccccn2c1C(=O)CSc1ccc(Cl)cc1Cl	-1	-2	-5	72*	4	4
COc1ccccc1CC(=O)Nc1ccc([N+](=O)[O-])cc1O	-1	-1	-10	54*	-10	82*
Cc1nn(-c2ccc(NC(=O)c3ccncc3)cc2)c(C)c1Cl	-4	-1	-1	80*	3	79*
Cn1nc(CC(=O)Nc2cccc3ncccc23)c2ccccc2c1=O	-7	-1	-10	86*	12	25*
CCc1nnc(NS(=O)(=O)c2ccc(N=Cc3c(C)[nH]n(-c4ccc(Cl)cc4)c3=O)cc2)s1	-1	-2	18	7	8	.
C[C@@H]1COc2cc(N3CCOCC3)ccc2S(=O)(=O)N1	-5	.	.	.	.	.
COc1ccc(CCNC(=O)/C=C\c2ccccc2)cc1OC	-4	-3	-9	1	1	.
SMILES	SMARCA2 act	MC4R ag barr	ATG4B inh	MPTP inh	MC4R antag cAMP	MPTP counter	others
COC(=O)C(NC(=O)c1ccc(F)cc1)(Nc1ncc(S(=O)(=O)c2ccc([N+](=O)[O-])cc2)s1)C(F)(F)F (stereo unspecified)	-5	-1	-4	90*	12	88*
CCOC(=O)Cn1cc(CN2C(C(=O)OC)CN(Cc3ccccc3)CCS2(=O)=O)nn1 (stereo unspecified)	-1	.	.	.	.	.
COc1cccc(CNC(=O)[C@H]2CCCN2C(=O)[C@H]2CCCN2C(=O)c2cccc(Cl)c2)c1	-1	.	.	.	.	.
COC1=C[C@H](C(=O)NCCOC(C)=O)[C@H](C)[C@@H](c2ccccc2)CC1=O	-4	.	.	.	.	.
OCCN1CCN(c2ncnc3c2ncn3[C@H]2CN(Cc3cccs3)C[C@@H](CO)O2)CC1	2	0	.	57*	4	-3	MPTP abs DR=>100;MPTP cs DR=>80
Cc1nc2ccccc2n1Cc1ccc(Br)cc1	-6	-2	-11	93*	-1	96*
Cc1noc(C)c1CSc1nc2ccccc2nc1NS(=O)(=O)c1ccc(Cl)cc1	.	1	8	88*	3	87*
CC(C)C[C@H](NC(=O)c1cccs1)C(=O)N1CCC[C@H]1C(=O)NCc1ccccc1	-2	.	.	.	.	.
O=C(Nc1ccc(Cl)c(Cl)c1)OCCNC(=O)c1ccncc1	-4	3	-2	35	6	.
Cn1c(NCc2cc(Br)ccc2O)nc2ccccc21	0	1	-16	28	-4	.
COc1ccc(NC(=O)N(C)C[C@H]2OCc3cnnn3CCCC(=O)N([C@H](C)CO)C[C@@H]2C)c(OC)c1	-5	.	.	.	.	.
CN1CCN(c2ccc(-c3cccc(NC(=O)COc4ccc(Cl)cc4)c3)nn2)CC1	3	0	-13	0	-2	.
CC(C)(C)OC(=O)N1CCC2CCN(S(C)(=O)=O)CC21 (stereo unspecified)	1	.	.	.	.	.
Cc1nc(C(=O)Nc2ccccc2Cl)cc2c1[nH]c1ccccc12	-1	4	-13	55*	6	11	MPTP abs DR=>100;MPTP cs DR=>80
CC(C)OC(=O)c1ccc(NC(=O)CSc2nc3ncccc3[nH]2)cc1	0	0	-11	71*	-1	47*
COc1ccc(CN2C(=O)[C@]3(NCCc4c3[nH]c3ccc(OC)cc43)c3cc(F)ccc32)cc1	-1	.	.	.	.	.
O=C(O)c1cccc(Nc2nc3ccccc3nc2NS(=O)(=O)c2cccs2)c1	-1	0	2	0	2	.
Cc1ccc2c(Cl)c(C(=O)NCCc3ccccc3)sc2c1	2	0	2	3	3	.
COC(=O)c1cc(S(=O)(=O)NCC2CCN(C(=O)C(=O)c3cccs3)CC2)cs1	-4	.	.	.	.	.
COCCNc1nc2nonc2nc1NC(C)c1ccccc1Cl (stereo unspecified)	-3	-3	-5	75*	5	96*
CC(=O)Nc1ccc(S(=O)(=O)NCC2CCN(C(=O)C(=O)c3cccs3)CC2)cc1	-5	.	.	.	.	.
Cc1oc2cc([N+](=O)[O-])c(O)c([N+](=O)[O-])c2c1C(=O)c1ccc(Cl)cc1	-4	-1	10	76*	8	59*
CCCCCCc1cc2cc(C(=O)Nc3ccccc3)c(=O)oc2cc1O	0	0	-3	73*	4	13

Compound activity: PubChem, several laboratories
